Results reported in PubChem BioAssay AID504775 (Broad Institute, 2011).
Screen size: about 320,000 compounds; about 310 (0.097%) were called active.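 The calls were made as follows: active = mean replicate activation of at least 60% and every replicate at or above 60%; inconclusive = mean or all-replicate condition met, but not both; inactive = mean below 60% and not all replicates reaching 60%.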 The entries come from a sample that favours actives as a whole.

Experiment: enhancers of HDL lipid transfer via mSR-BI – ldlA[mSR-BI] CHO cells, DiI fluorescence, primary screen (AID 504775);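 also: 0% = median plate neutral-control signal and 100% = twice that signal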
Conditions: DiI-HDL uptake fluorescence, 3 h, at 12.5 µM, hits give high values, 100 = double the neutral-control signal
In short: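 Test system: SR-BI-overexpressing, LDLR-lacking CHO cells; Medium: Ham's F12 with 0.5% BSA, HEPES 25 mM, pH 7.4; Schedule: 3 h, 37 °C; Technique: bottom-read fluorescence, 550/595 nm.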

activation, inactive:
NS(=O)(=O)c1ccc(CCNC(=O)c2ccc(Cl)c(S(=O)(=O)N3CCCCCC3)c2)cc1 -32.8%
O=C(NN=Cc1ccccc1)c1ccccc1 4.39%
CCCN(CCC)S(=O)(=O)c1cc2c(cc1Br)CCN2C(=O)CC -7.1%
CC(C)=CCc1ccc(O)c(=O)cc1C(C)C -12.4%
COc1ccc(S(=O)(=O)N2CCC(C(=O)N3CCOCC3)CC2)cc1OC 0.407%
CC(=O)OC1CCC2C3CCC4=C(CC(F)C(=O)C4)C3CCC12C (stereo not given) -3.99%
CC(=O)CSc1nc(CCc2ccccc2)c(C#N)c(=O)[nH]1 11%
CN1C(c2ccc(F)cc2)=CS/C1=C(/C#N)c1nnc2n1-c1ccccc1SC2 -32.2%
COC(=O)C1CC2=C(CC(C)(C)CC2=O)N(c2ccccc2)C1=O (stereo not given) 15.5%
O=C(NN=Cc1ccccc1O)NN=Cc1ccccc1O -79.8%
C#CCOCCOCCOCCNc1nc(N2CCOCC2)nc(N2CCN(C(=O)[C@H](Cc3ccc(O)cc3)n3cc(CCO)nn3)CC2)n1 15.4%
O=C(COC(=O)c1ccc(O)cc1O)NC(=O)c1ccccc1 38.7%
Cc1csc(NC(=O)C2=COCCO2)n1 11%
COc1ccc(CC(=O)NC(C)c2ccc(Cl)c(Cl)c2)cc1S(=O)(=O)N1CCOCC1 (stereo not given) -4.63%
CN(C(=O)c1cccc(NC(=O)Cc2ccc(NC(=O)C3CCCN(C(=O)C4CCCC4)C3)cc2)c1)C1CCC1 (stereo not given) -86.9%
Cc1ccccc1N(C(=O)CNC(=O)c1cccs1)C(C(=O)NC1CCCC1)c1ccncc1 (stereo not given) 4.44%
Cc1ccc(C)c(S(=O)(=O)N(C)c2ccc(OC(=O)C3CCN(C(=O)c4ccc(F)cc4)CC3)cc2)c1 -12.3%
O=[N+]([O-])c1ccc(N=NNc2ccc([N+](=O)[O-])cc2)cc1 5.77%
CCC(c1nnnn1C1CCCC1)N1CCN(C(=O)c2ccco2)CC1 (stereo not given) 3.81%
O=C(NNC(=O)c1ccccc1O)c1ccccc1O -124%
CCCCN1CC(CO)Oc2cccc(F)c2S1(=O)=O (stereo not given) 10.7%
O=[N+]([O-])c1ccc(COc2ccccc2CN2CCOCC2)cc1 19.3%
NC(=O)C1CCN(C(=O)c2cc(S(=O)(=O)N3CCN(c4ccccc4)CC3)ccc2Cl)CC1 3.45%
C(#CCN1CCOCC1)CCCN1CCOCC1 16.4%
O=C1CC(C(=O)O)NC(=S)N1 (stereo not given) 3.49%
COc1ccc(C(C(=O)NC2CCCCC2)N(C(=O)c2snc(C(N)=O)c2N)c2ccccc2OC)cc1 (stereo not given) 13.6%
O=S(=O)(Cc1ccc(Cl)cc1Cl)c1ccc(Cl)cc1 -15.8%
CC1C(C)N(C(=O)CCl)c2ccccc2N1C(=O)CCl (stereo not given) 12%
C=CCOC(=O)N1CCC2CC1c1cc(-c3ccc(OC)cc3)ccc12 (stereo not given) 4.14%
O=C1OCC2=C1C(c1ccc(Cl)cc1)c1cc3c(cc1O2)OCO3 (stereo not given) -14%
COc1ccc(Cn2cc(CN3CCS(=O)(=O)N(Cc4ccc(-c5cccc(Cl)c5)cc4)C(C)C3=O)nn2)cc1 (stereo not given) -34.7%
CCOC(=O)C1CCCN(C(=O)C2CCN(S(=O)(=O)c3ccc(Cl)c(C(F)(F)F)c3)CC2)C1 (stereo not given) 22.7%
COc1ccc(/C=C/C(=O)OCC(=O)N2CCN(S(=O)(=O)c3ccc(C)cc3C)CC2)cc1OC -71.9%
COc1ccc(-c2sc3ccccc3c2-c2ccc(OCCN3CCOCC3)cc2)cc1 -39.3%
COc1ccc(CNC(=O)C[C@H]2C[C@H](C(=O)N3CCOCC3)[C@@]3(CCC4CCCC4)c4[nH]c5ccc(Cl)cc5c4CCN3C2=O)cc1OC -30.3%

activation, active:
COc1ccc(C(C(=O)NC2CCCCC2)N(C(=O)CCl)c2ccccc2Cl)cc1 (stereo not given) 88.3%
CC1=CC(C)(C)Nc2ccc(OC(=O)C(Cc3ccccc3)N3C(=O)C4CCCCC4C3=O)cc21 (stereo not given) 62.9%
CC(C)C(c1nnnn1CCc1ccccc1)N1CCN(C(=O)c2ccco2)CC1 (stereo not given) 424%
NS(=O)(=O)c1ccc(CNC(=S)NC(=O)c2ccco2)cc1 304%
CCCN(CCC)CC(O)COc1ccccc1C(=O)Nc1ccccc1 (stereo not given) 102%
